Assay results as given in PMC2885444 (The Biochemical journal, 2009).
pKd: −log10 of the molar value.

Experiments:
CHD4 PHD2 finger = CHD4 PHD2 finger (Homo sapiens, UniProt Q14839); test: NMR titration; format: binding; conditions: for NMR exchange regime: 1H,15N HSQC titration, NMR time scale
CHD4 PHD2 F448A mutant = test: Binding and NMR of F448A mutant; conditions: F448A mutant vs wild-type
In short: (§1)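 Point mutant of the PHD2 finger was made by PCR mutagenesis and expressed as a GST fusion in E. coli BL21(DE3) pLysS on ¹⁵NH₄Cl minimal medium. It was purified on glutathione beads, tag-cleaved, then held in 20 mM Tris pH 6.8–7.5, 150 mM NaCl, 10 mM DTT and 1 mM NaN₃. ¹H,¹⁵N HSQC was run at 500 MHz with increasing 12-mer histone tail peptides. Kd came from a nonlinear least-squares fit of normalized shift changes.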

[1] = tested on: PHD fingers of BHC80 and AIRE (mutants); conditions: aspartate to alanine or hydrophobic residue to tryptophan; ref [17],[27]; cited from earlier work
CHD4 PHD2 E447A mutant = CHD4 PHD2 E447A mutant (Homo sapiens, UniProt Q14839, E450A); test: NMR titration, E447A mutant; format: binding
In short: as §1

CHD4 PHD2 C460W mutant = CHD4 PHD2 C460W mutant (Homo sapiens, UniProt Q14839, C463W); test: NMR titration, C460W mutant; format: binding
In short: as §1

[2] = tested on: CHD4 PHD2 finger (GST-fusion); format: binding; conditions: C-terminal biotinylated peptides (residues 1–21; H3K27/H3K36 residues 21–44), streptavidin–Sepharose beads, 50 mM Tris pH 7.5, 150 mM NaCl, 0.05% Nonidet P-40; anti-GST HRP detection
[3] = tested on: CHD4 PHD2 finger, Asp^454 substituted with valine; test: Binding of PHD2 with Asp454 substituted with valine; conditions: Asp454 to valine mutant

Chain of CHD4 PHD2 finger (Q14839 449-496 limits assumed): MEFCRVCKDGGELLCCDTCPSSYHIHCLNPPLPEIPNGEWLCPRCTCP
Chain of CHD4 PHD2 C460W mutant (Q14839 449-496 C463W limits assumed): as the sequence (Q14839 449-496 limits assumed) above, with C15W counted along it
Chain of CHD4 PHD2 E447A mutant (Q14839 449-496 E450A limits assumed): as the sequence (Q14839 449-496 limits assumed) above, with E2A counted along it

H3K9ac: histone H3 acetylated at Lys^9 (20-mer, Anaspec, in NMR; residues 1–21 in pull-down)
NMR exchange regime (CHD4 PHD2 finger): intermediate-to-fast exchange regime
Binding compared with wild-type (CHD4 PHD2 F448A mutant): more weakly

unmodified H3: unmodified histone H3 N-terminal tail peptide (residues 1–21 biotinylated in pull-down; 12-mer in NMR)
Interaction with mutant PHD fingers [1]: abolish interactions
pKd (CHD4 PHD2 E447A mutant; E447A mutant): 3.05
Binding compared with wild-type (CHD4 PHD2 E447A mutant; E447A mutant vs wild-type): significantly weaker
NMR exchange regime (CHD4 PHD2 finger): intermediate-to-fast exchange regime
pKd (CHD4 PHD2 C460W mutant; C460W mutant): 2.43
Binding compared with wild-type (CHD4 PHD2 C460W mutant; C460W mutant vs wild-type): significantly weaker

H3K4me3: histone H3 tri-methylated at Lys^4
Binding in pull-down (Western blot) [2]: significantly weaker
NMR exchange regime (CHD4 PHD2 finger): fast exchange regime

H3K4me1: histone H3 mono-methylated at Lys^4
Binding in pull-down (Western blot) [2]: significantly weaker

H3K9me3: histone H3 tri-methylated at Lys^9
Binding compared with wild-type [3]: significantly compromised
NMR exchange regime (CHD4 PHD2 finger): intermediate-to-fast exchange regime
Binding compared with wild-type (CHD4 PHD2 F448A mutant): more weakly

H3K9me1: histone H3 mono-methylated at Lys^9
Binding in pull-down (Western blot) [2]: able to recognize

H3(3-10): peptide comprising residues Thr^3–Ser^10 but lacking Ala^1 and Arg^2 (TKQTARKS)
NMR changes on titration (CHD4 PHD2 finger; wild-type PHD2, even a 10-fold excess of peptide): no changes
